Calls of active or inactive are those of the source.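 Rule for the calls: active = DNA binding activation reaching at least 20% of the dioxin reference response; inactive = the rest.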
Tested on: Aryl hydrocarbon receptor (Cavia porcellus)
Test: enhancers of AHR:DRE complex formation, late-stage follow-up, mechanism study for AHR activator project, cell lysate, guinea pig liver cytosol, radiometric EMSA (AID 602172)
Settings: radiometric gel; for DNA binding activation (% of TCDD): at 10 µM, hits give high values
Summary of the method: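 Material: guinea pig hepatic cytosol / Amount: cytosol at 8 mg protein per mL / Medium: HEDG buffer at pH 7.5 / Reagent: radiolabeled DRE DNA probe with poly[dI·dC] / Timing: compound exposure of cytosol 2.5 h, room temperature / Technique: radiometric EMSA with phosphorimaging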

SMILES	DNA binding activation (% of TCDD)	EC50 [nM]
Cc1cc(Nc2ccc(Br)cc2)n2nc(C)nc2n1	8.6% (inactive)	
Cc1ccc(Nc2ncccc2C(N)=O)cc1	17.6% (inactive)	
COc1cc2ccccc2cc1C(=O)Nc1ccc(C)cc1	67.8%	
Cn1c(N)c(C(=O)Nc2ccccc2F)sc1=S	37%	
COc1ccccc1NC(=O)c1ccc(C(=O)Nc2ccccc2OC)nc1	6.4% (inactive)	
COC(=O)c1ccccc1NC(=O)Cn1ccnc1	5.2% (inactive)	
O=C(Nc1ccon1)c1cnc2sccn2c1=O	21%	
CCOC(=O)Cc1cc(-c2ccc(O)cc2)nc2ccc3ccccc3c12	15.3% (inactive)	
COc1ccc(Cl)cc1C(=O)Nc1ccc(N(C)C(C)=O)cc1	20.2%	
COc1ccccc1C(=O)Nc1ccc(N2CCCCC2)cc1	42%	
Cc1nnc(N2C(=O)c3cccc4c([N+](=O)[O-])ccc(c34)C2=O)s1	3.7% (inactive)	
CC(=O)c1ccc(NC(=O)c2cc(Cl)nc3ccccc23)cc1	5.3% (inactive)	
CCC(=O)Nc1cc(OC)c(NC(=O)c2ccccc2)cc1OC	7% (inactive)	
Cn1c(C(=O)N2CCC(C(N)=O)CC2)cc2cc(Cl)ccc21	27.8%	
Cc1csc(SCC(=O)Nc2ccc(Cl)cn2)n1	7.8% (inactive)	
COc1ccccc1NC(=O)c1ccc2c(c1)nnn2C	15% (inactive)	
CN(C)c1nc(N)nc(-c2nc3ccccc3s2)n1	58.6%	
O=C(Nc1cccc(Cl)c1)c1cccnn1	21.6%	
COc1cc2c(cc1NC(=O)Nc1ccc(C)cc1)oc1ccccc12	17% (inactive)	
Cc1nc(N)nc(Nc2ccc(Cl)cc2)c1Br		1000
O=C1c2ccccc2-c2nc3ccccc3nc21	59.4%	

Further lines, results first:

DNA binding activation (% of TCDD)	EC50 [nM]	SMILES
18% (inactive)		COc1ccc(NC(=O)c2cccc3c(Br)cccc23)cc1
10% (inactive)		COc1ccc(C(=O)Nc2cc(OC)c(NC(=O)c3ccco3)cc2OC)cc1
40.4%		Cc1ccccc1-c1nc(-c2cccnc2)no1
8.2% (inactive)		CCOc1ccc(-c2cc(C)n3nc(C(N)=O)cc3n2)cc1
3.2% (inactive)		O=C(CN1CCOCC1)Nc1nc2ccc([N+](=O)[O-])cc2s1
	500	Cc1ccc(-c2cc(-c3cccs3)[nH]n2)c(O)c1
46.8%		CCOc1ccc(NC(=O)c2cc3ccccc3cc2OC)cc1
5.4% (inactive)		CN1CCN(CCCNC(=O)c2cc3c(-c4ccc(Cl)cc4)nn(C)c3s2)CC1
10% (inactive)		COc1ccccc1NC(=O)Nc1cccnc1
4.4% (inactive)		Cc1c(-c2ccn[nH]2)cc(NC(=O)c2ccc(Cl)cc2)c(=O)n1N
12.1% (inactive)		CCCC(=O)Nc1nn(C)c2nc3cc(C)ccc3cc12
20% (inactive)		CCOc1ccccc1NC(=O)c1ccc2nccnc2c1

From PubChem BioAssay AID602172 (The Scripps Research Institute Molecular Screening Center, 2012)
